pIC50: −log10 of the molar value. Entries after “also recorded” stand apart in the source; their conditions may differ. Like-named read-outs stand apart in the source and are kept apart here.
Experiments:
MES-SA = experiment: In vitro cytotoxicity, MES-SA; assay type: cell-based; conditions: Homo sapiens, 96 h, read-out: IC50 (GI50) MES-SA
SK-MEL-28 = experiment: In vitro cytotoxicity, SK-MEL-28; assay type: cell-based; conditions: Homo sapiens, SK-MEL-28, 96 h, read-out: IC50 (GI50) SK-MEL-28
In short: (§1)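 Tumour cell lines were grown in DMEM or RPMI with 10% FBS and penicillin-streptomycin, then plated in twelve-well dishes. Test compound was added 24 h later at various concentrations. After 96 h, viable cells were counted by trypan blue exclusion from duplicate wells.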

NAMALWA = experiment: In vitro cytotoxicity, NAMALWA; assay type: cell-based; conditions: Homo sapiens, 96 h, read-out: IC50 (GI50) NAMALWA
In short: as §1

SK BR-3 = experiment: In vitro cytotoxicity, SK BR-3; assay type: cell-based; conditions: Homo sapiens, SK-BR-3, 96 h, read-out: IC50 (GI50) SK BR-3
In short: as §1

MCF-7 = experiment: In vitro cytotoxicity, MCF-7; assay type: cell-based; conditions: Homo sapiens, MCF7, 96 h, read-out: IC50 (GI50) MCF-7
In short: as §1

H80 = experiment: In vitro cytotoxicity, H80; assay type: cell-based; conditions: Homo sapiens, 96 h, read-out: IC50 (GI50) H80
In short: as §1

RF-1 = experiment: In vitro cytotoxicity, RF-1; assay type: cell-based; conditions: Homo sapiens, RF1, 96 h, read-out: IC50 (GI50) RF-1
In short: as §1

N417 = experiment: In vitro cytotoxicity, N417; assay type: cell-based; conditions: Homo sapiens, N417, 96 h, read-out: IC50 (GI50) N417
In short: as §1

[1] = target: porcine brain tubulin (vinblastine binding site) (Sus scrofa, UniProt P02550+P02554); experiment: Competitive mass spectrometry binding assay, vinblastine site; conditions: vinblastine 1.2 μM, no GTP; competitor 0.1–100 μM
DU145 = experiment: In vitro cytotoxicity, DU145; assay type: cell-based; conditions: Homo sapiens, DU-145, 96 h, read-out: IC50 (GI50) DU145
MES-SA / DX5 = experiment: Cytotoxicity in multidrug-resistant subline MES-SA/DX5; assay type: cell-based, human; conditions: all three pairs of sensitive and drug-resistant cancer cells
tubulin in DU145 cells = experiment: In vivo; assay type: cell-based, human; conditions: for polymerized versus soluble tubulin in cells: 24 h treatment
DU145 cells [2] = experiment: Fluorescent tubulin staining, mitotic spindle; assay type: cell-based, human; conditions: 24 h exposure; 25 nM in Figure 2
HCT15 = experiment: In vitro cytotoxicity, HCT15; assay type: cell-based; conditions: Homo sapiens, HCT-15, 96 h, read-out: IC50 (GI50) HCT15
In short: as §1

various tumor cell lines = experiment: Cytotoxicity across a wide spectrum of cancer cell lines; assay type: cell-based; conditions: Homo sapiens, read-out: IC50 values across tumor cell lines of Table 3
In short: as §1

MOLT-4 = experiment: In vitro cytotoxicity, MOLT-4; assay type: cell-based; conditions: Homo sapiens, MOLT-4, 96 h, read-out: IC50 (GI50) MOLT-4
In short: as §1

T47D = experiment: In vitro cytotoxicity, T47D; assay type: cell-based; conditions: Homo sapiens, 96 h, read-out: IC50 (GI50) T47D
In short: as §1

MIA-PaCa-2 cells = experiment: Soft agar assay; assay type: cell-based, human; conditions: three weeks of growth
[3] = test system: BT20 human breast tumor xenograft; experiment: Nude mouse xenograft assay
HepG2 cells = experiment: Cytotoxicity to HepG2; assay type: cell-based; conditions: 4 h exposure, Alamar Blue
[4] = test system: purified bovine brain tubulin; experiment: In vitro tubulin polymerization; assay type: biochemical; conditions: 10 μM, 37 °C, absorbance at 340 nm over 40 min
PC3 = experiment: In vitro cytotoxicity, PC3; assay type: cell-based; conditions: Homo sapiens, PC-3, 96 h, read-out: IC50 (GI50) PC3
In short: as §1

[5] = target: porcine brain tubulin, preformed microtubules (paclitaxel binding site) (Sus scrofa, UniProt P02550+P02554); experiment: Competitive mass spectrometry binding assay, paclitaxel site; conditions: paclitaxel 1.2 μM, 1 mM GTP, competitor 0.1–100 μM
DU145 cells [6] = experiment: Cell cycle progression by flow cytometry; assay type: cell-based, human; conditions: 24 h, propidium iodide
In short: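 DU145 cells were grown in DMEM with 10% FBS and penicillin-streptomycin, then treated 24 h after plating. Harvest was 24 h after treatment, pooling trypsinised and non-attached cells. Cells were PBS-washed and fixed in ice-cold 70% ethanol for at least 24 h. They were stained with propidium iodide plus RNase A (0.5 mg) for 30 min at 37 °C, run on a FACScan, and analysed for cell-cycle distribution.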

BT20 = experiment: In vitro cytotoxicity, BT20; assay type: cell-based; conditions: Homo sapiens, BT-20, 96 h, read-out: IC50 (GI50) BT20
In short: as §1

normal cell line = experiment: PARP cleavage, normal cell line; assay type: cell-based; conditions: data not shown
DAUDI = experiment: In vitro cytotoxicity, DAUDI; assay type: cell-based; conditions: Homo sapiens, 96 h, read-out: IC50 (GI50) DAUDI
In short: as §1

SKOV3 = experiment: In vitro cytotoxicity, SKOV3; assay type: cell-based; conditions: Homo sapiens, SK-OV-3, 96 h, read-out: IC50 (GI50) SKOV3
In short: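 Tumour cells grown in DMEM or RPMI with 10% fetal bovine serum and 1 unit/mL penicillin-streptomycin, plated in twelve-well dishes, then dosed 24 h later with test compound at various concentrations. After 96 h, viable cells counted in duplicate wells by trypan blue exclusion.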

DU145 cells [7] = experiment: PARP cleavage western blot, tumor cells; assay type: cell-based, human; conditions: tumor cell line
In short: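 DU145 cells in 100 mm plates were treated 24 h after plating with DMSO or increasing concentrations of test compound, then collected at set time points. Frozen pellets were lysed in 0.1% Triton X-100 buffer with protease inhibitors. Equal protein was run on 10% SDS-PAGE and moved to nitrocellulose. The blot was probed with anti-PARP antibody and IRDye 800 secondary, then scanned on Odyssey for PARP cleavage.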

LNCAP = experiment: In vitro cytotoxicity, LNCAP; assay type: cell-based; conditions: Homo sapiens, 96 h, read-out: IC50 (GI50) LNCAP
In short: as §1

RF-48 = experiment: In vitro cytotoxicity, RF-48; assay type: cell-based; conditions: Homo sapiens, RF48, 96 h, read-out: IC50 (GI50) RF-48
In short: as §1

HCT116 = experiment: In vitro cytotoxicity, HCT116; assay type: cell-based; conditions: Homo sapiens, HCT-116, 96 h, read-out: IC50 (GI50) HCT116
In short: as §1

MIAPaCa2 = experiment: In vitro cytotoxicity, MIAPaCa2; assay type: cell-based; conditions: Homo sapiens, MIA PaCa-2, 96 h, read-out: IC50 (GI50) MIAPaCa2
In short: as §1

H187 = experiment: In vitro cytotoxicity, H187; assay type: cell-based; conditions: Homo sapiens, NCI-H187, 96 h, read-out: IC50 (GI50) H187
In short: as §1

COc1ccc(NS(=O)(=O)/C=C/c2c(OC)cc(OC)cc2OC)cc1 [6i, (E)-N-(4-Methoxyphenyl)-2-(2′,4′,6′-trimethoxyphenyl)ethenesulfonamide]
pIC50 (MES-SA): 7.30
pIC50 (SK-MEL-28): 7.30
pIC50 (NAMALWA): 7.00
pIC50 (SK BR-3): 7.30
pIC50 (MCF-7): 7.30
pIC50 (H80): 7.00
pIC50 (RF-1): 7.30
pIC50 (N417): 7.30

CC[C@]1(O)C[C@H]2CN(CCc3c([nH]c4ccccc34)[C@@](C(=O)OC)(c3cc4c(cc3OC)N(C=O)[C@H]3[C@@](O)(C(=O)OC)[C@H](OC(C)=O)[C@]5(CC)C=CCN6CC[C@]43[C@@H]65)C2)C1 [vincristine, reference compound]
competition with vinblastine binding to tubulin [1]: effectively competed

COc1cc(OC)c(/C=C/S(=O)(=O)Nc2ccc(OC)c(N)c2)c(OC)c1 [6t, (E)-N-(3-Amino-4-methoxyphenyl)-2-(2′,4′,6′-trimethoxyphenyl)ethenesulfonamide]
pIC50 (DU145): 8.10
pIC50 (SK-MEL-28): 8.10
pIC50 (NAMALWA): 8.10
resistance factors (MES-SA / DX5): < 2
polymerized versus soluble tubulin in cells (tubulin in DU145 cells): concentration-dependent depolymerization of tubulin; also recorded: completely inhibits the polymerization of tubulin
tubulin depolymerization in paclitaxel pre-treated cells (tubulin in DU145 cells; paclitaxel 24 h, then compound 4 h): effective at depolymerizing paclitaxel induced polymerized tubulin
effect on microtubule cytoskeleton / mitotic spindle (DU145 cells [2]): complete depolymerization of the microtubule cytoskeleton
LD50 to Caco-2 cells (Caco-2 cells; one hour incubation, Alamar Blue): >1000 µM
pIC50 (HCT15): 8.10
pIC50 (various tumor cell lines): 8.00 to 8.52
pIC50 (MOLT-4): 8.10
pIC50 (T47D): 8.10
anchorage-independent growth in soft agar (MIA-PaCa-2 cells): inhibition of anchorage-independent growth of tumor cells in a dose dependent manner
tumor growth in xenograft ([3]; 20 mg/kg IP every other day, 6 injections, female nude mice): readily inhibited tumor growth
body weight ([3]; 20 mg/kg IP, xenograft study): no body weight loss of more than 10%; also recorded: no reduction in body weight
LD50 to HepG2 cells (HepG2 cells): >1000 µM
tubulin polymerization [4]: completely inhibit tubulin polymerization
pIC50 (PC3): 8.10
competition with paclitaxel binding to tubulin [5]: did not compete
cell cycle distribution (DU145 cells [6]; 0.005 μM): accumulated in the G2/M phase
cell cycle distribution (DU145 cells [6]; 0.02 μM): a majority of cells showed G2/M arrest
pIC50 (BT20): 8.10
PARP cleavage in normal cell line (normal cell line): no PARP cleavage
pIC50 (DAUDI): 8.10
pIC50 (SKOV3): 8.10
competition with vinblastine binding to tubulin [1]: did not compete
PARP cleavage (DU145 cells [7]): Full length PARP gets cleaved
pIC50 (LNCAP): 8.10

O=c1cc[nH]c(=S)[nH]1 [2-thiouracil, 2-Thiouracil, reference compound]
LD50 to Caco-2 cells (Caco-2 cells; human, Caco-2, 1 h): > 1000 µM

COC(=O)Nc1nc2cc(C(=O)c3cccs3)ccc2[nH]1 [nocodazole, Nocodazole, reference compound]
tubulin polymerization [4]: completely inhibit tubulin polymerization

CC(=O)O[C@H]1C(=O)[C@@]2(C)[C@H]([C@H](OC(=O)c3ccccc3)[C@]3(O)C[C@H](OC(=O)[C@H](O)[C@@H](NC(=O)c4ccccc4)c4ccccc4)C(C)=C1C3(C)C)[C@]1(OC(C)=O)CO[C@@H]1C[C@@H]2O [Paclitaxel, reference compound]
polymerized versus soluble tubulin in cells (tubulin in DU145 cells): induced a shift from soluble to polymerized tubulin
tubulin polymerization [4]: strong increase in turbidity

CC(=O)O[C@@]12CO[C@@H]1C[C@H](O)[C@@]1(C)C(=O)[C@H](O)C3=C(C)[C@@H](OC(=O)[C@H](O)[C@@H](NC(=O)OC(C)(C)C)c4ccccc4)C[C@@](O)([C@@H](OC(=O)c4ccccc4)[C@H]21)C3(C)C.O.O.O [docetaxel, reference compound]
competition with paclitaxel binding to tubulin [5]: effectively competed

COc1cc(OC)c(/C=C/S(=O)(=O)Nc2ccc(OC)c(NCC(=O)O)c2)c(OC)c1 [25a, (E)-2-(2-Methoxy-5-(2-(2′,4′,6′-trimethoxyphenyl)vinylsulfonamido)phenylamino)acetic acid]
tubulin polymerization [4]: completely inhibit tubulin polymerization

COc1cc(OC)c(/C=C/S(=O)(=O)Nc2ccc(OC)c(O)c2)c(OC)c1 [6p, (E)-N-(3-Hydroxy-4-methoxyphenyl)-2-(2′,4′,6′-trimethoxyphenyl)ethenesulfonamide]
pIC50 (RF-48): 8.00
pIC50 (HCT116): 8.00
pIC50 (MIAPaCa2): 8.00
pIC50 (H187): 8.00
pIC50 (RF-1): 8.00
pIC50 (N417): 8.00

COc1cc(OC)c(/C=C/S(=O)(=O)Nc2ccc(OC)c(NC(C)(C)C(=O)O)c2)c(OC)c1 [25c, (E)-2-(2-Methoxy-5-(2-(2′,4′,6′-trimethoxyphenyl)vinylsulfonamido)phenylamino)-2-methylpropanoic acid]
resistance factors (MES-SA / DX5): < 2
pIC50 (MOLT-4): 7.52
tubulin polymerization [4]: completely inhibit tubulin polymerization
pIC50 (DAUDI): 7.52
pIC50 (N417): 7.52

Reference: article PMC3819402 (Journal of medicinal chemistry, 2013)
